Data published in ChEMBL document CHEMBL1250498, “Design, synthesis and pro-apoptotic antitumour properties of indole-based 3,5-disubstituted oxadiazoles” (Eur J Med Chem, 2010).

Key:
[1] = Anticancer activity against human COLO320 cells after 72 hrs by WST-1 assay; assay type: functional, cell-based; conditions: COLO 320, 72 h
Method in brief: (§1)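 Cells grown in DMEM with 2 mM L-glutamine, 10% FBS, 2.5% horse serum, penicillin and streptomycin, 37 °C, 5% CO2. Seeded at 2 × 10³/well, exposed 72 h to 0.1–50 µM (DMSO ≤0.2% in medium). WST-1 formazan absorbance read at 450 nm. Inhibition taken as % absorbance reduction versus control; IC50 from non-linear least-squares fit. Triplicate, independent experiments averaged.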

MIA PaCa-2 [2] = assay: Anticancer activity against human MIAPaCa2 cells after 72 hrs by WST-1 assay; assay type: functional, cell-based; conditions: MIA PaCa-2, 72 h; method in brief: as §1
MCF7 = assay: Anticancer activity against human MCF7 cells after 72 hrs by WST-1 assay; assay type: functional, cell-based; conditions: MCF7, 72 h; method in brief: as §1
Jurkat = assay: Anticancer activity against human Jurkat cells after 72 hrs by WST-1 assay; assay type: functional, cell-based; method in brief: as §1
COLO 320 [3] = assay: Induction of apoptosis in human COLO320 cells assessed as increase in intraneucleosomal DNA fragmentation at 100 uM after 24 hrs by ELISA relative to control; assay type: functional
Method in brief: (§2)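 Dosed at 100 µM for 24 h. Trypsin-harvested cells pooled with detached cells. Cytoplasmic histone-associated DNA fragments (released nucleosomes) measured by sandwich ELISA using a mouse monoclonal anti-DNA/histone antibody. Given as fold over untreated control; duplicate, mean ± SEM.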

MIA PaCa-2 [4] = assay: Induction of apoptosis in human MIAPaCa2 cells assessed as increase in intraneucleosomal DNA fragmentation at 100 uM after 24 hrs by ELISA relative to control; assay type: functional; method in brief: as §2
COLO 320 [5] = assay: Induction of apoptosis in human COLO320 cells assessed as increase in caspase 3/7 activation at 100 uM after 24 hrs by spectrophotometry relative to control; assay type: functional
Method in brief: (§3)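 Seeded at 7 × 10³/well and dosed 100 µM for 24 h. Caspase-3/7 substrate then added; fluorescence read with excitation 485 nm and emission 530 nm. Result given as the ratio of treated-cell signal to untreated vehicle-only cells.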

MIA PaCa-2 [6] = assay: Induction of apoptosis in human MIAPaCa2 cells assessed as increase in caspase 3/7 activation at 100 uM after 24 hrs by spectrophotometry relative to control; assay type: functional; method in brief: as §3

Row | IC50 (MIA PaCa-2 [2]) | IC50 (MCF7) | IC50 (Jurkat) | Compound | IC50 [1] | fold change (FC) (COLO 320 [3]) | fold change (FC) (MIA PaCa-2 [4]) | fold change (FC) (COLO 320 [5]) | fold change (FC) (MIA PaCa-2 [6])
1 | 30.5 µM | > 50 µM | > 50 µM | Cc1noc(-c2cc3ccccc3[nH]2)n1 | 11.8 µM |  |  |  | 
2 | > 50 µM | 16.7 µM | 19.9 µM | COc1ccc2[nH]c(-c3nc(C)no3)cc2c1 | 10.4 µM |  |  |  | 
3 | 19.4 µM | 12.4 µM | 22.9 µM | Cc1noc(-c2cc3cc(F)ccc3[nH]2)n1 | 18.1 µM | 1 | 7.3 | 1.5 | 1.3
4 | > 50 µM | 34.4 µM | 21.6 µM | Cc1noc(-c2cc3cc(Cl)ccc3[nH]2)n1 | 19.5 µM |  |  |  | 
5 | 22 µM | 45.7 µM | > 50 µM | c1ccc(-c2noc(-c3cc4ccccc4[nH]3)n2)cc1 | 12 µM | 2.5 | 1.4 | 3.1 | 1.2
6 | 18.7 µM | > 50 µM | > 50 µM | Nc1noc(-c2cc3ccccc3[nH]2)n1 | 27.7 µM |  |  |  | 
7 | 32.6 µM | > 50 µM | > 50 µM | COc1ccc2[nH]c(-c3nc(-c4ccccc4)no3)cc2c1 | 18.7 µM |  |  |  | 
8 | 13 µM | 26 µM | 26.9 µM | Oc1ccc2[nH]c(-c3nc(-c4ccccc4)no3)cc2c1 | 15.7 µM | 4.3 | 7.3 | 3.6 | 0.7
9 | 33.6 µM | 35 µM | 33.8 µM | Fc1ccc2[nH]c(-c3nc(-c4ccccc4)no3)cc2c1 | 10.8 µM | 5.3 | 6.9 | 4.4 | 1.2
10 | > 50 µM | > 50 µM | > 50 µM | O=[N+]([O-])c1ccc2[nH]c(-c3nc(-c4ccccc4)no3)cc2c1 | 12.5 µM |  |  |  | 
11 | 23.1 µM | 29.1 µM | > 50 µM | Clc1ccc2[nH]c(-c3nc(-c4ccccc4)no3)cc2c1 | 16.5 µM | 2.1 | 1.9 | 1.3 | 1.9
12 | 19.2 µM | > 50 µM | > 50 µM | Clc1ccc(-c2noc(-c3cc4ccccc4[nH]3)n2)cc1 | 13.9 µM | 3 | 1 | 0.3 | 1.2
13 | 22.7 µM | > 50 µM | > 50 µM | COc1ccc2[nH]c(-c3nc(-c4ccc(Cl)cc4)no3)cc2c1 | 12.8 µM | 1.8 | 1.2 | 4.5 | 10.1
14 | > 50 µM | > 50 µM | > 50 µM | Fc1ccc2[nH]c(-c3nc(-c4ccc(Cl)cc4)no3)cc2c1 | > 50 µM |  |  |  | 
15 | 17.6 µM | > 50 µM | > 50 µM | O=[N+]([O-])c1ccc2[nH]c(-c3nc(-c4ccc(Cl)cc4)no3)cc2c1 | 7.7 µM | 1.8 | 2.7 | 6.4 | 23.9
16 | > 50 µM | > 50 µM | > 50 µM | Clc1ccc(-c2noc(-c3cc4cc(Cl)ccc4[nH]3)n2)cc1 | 25 µM |  |  |  | 
17 | > 50 µM | > 50 µM | > 50 µM | Cn1c(-c2nc(-c3ccc(Cl)cc3)no2)cc2cc(Cl)ccc21 | 16.9 µM |  |  |  | 
18 | > 50 µM | > 50 µM | > 50 µM | COc1ccc(-c2noc(-c3cc4ccccc4[nH]3)n2)cc1 | 27.7 µM |  |  |  | 
19 | 23.1 µM | > 50 µM | > 50 µM | COc1ccc(-c2noc(-c3cc4ccccc4n3C)n2)cc1 | > 50 µM |  |  |  | 
20 | 5.6 µM | > 50 µM | > 50 µM | COc1ccc(-c2noc(-c3cc4cc(OC)ccc4[nH]3)n2)cc1 | 28.3 µM | 1.2 | 1.9 | 1.1 | 2
21 | 10.3 µM | > 50 µM | > 50 µM | COc1ccc(-c2noc(-c3cc4cc(F)ccc4[nH]3)n2)cc1 | 14.8 µM | 1.4 | 2.2 | 2.1 | 5
22 | 7.8 µM | > 50 µM | > 50 µM | COc1ccc(-c2noc(-c3cc4cc(Cl)ccc4[nH]3)n2)cc1 | 9.6 µM | 1.2 | 1.4 | 4.2 | 1.4
23 | > 50 µM | > 50 µM | > 50 µM | FC(F)(F)c1ccc(-c2noc(-c3sccc3Cl)n2)cc1 | 1.2 µM |  |  |  | 
